According to ChEMBL document CHEMBL3271979, “Inhibition of solid tumors by nitrosoureas. 1. Lewis lung carcinoma” (1977):
Active and inactive are the calls of the source. No cut-off for these calls is given here.

Key:
[1] = Antitumor activity against mouse early Lewis lung carcinoma allografted in BDF1 mouse assessed as increase in host life span at 60 mg/kg, ip administered as single dose on 1 or 2 days post-tumor implantation; format: functional; settings: route intraperitoneal
Procedure, shortened: (§1)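 BDF1 mice (C57Blk/6 × DBA/2) implanted sc by trocar with ~40 mg Lewis lung tumor fragments from bacteriologically sterile donor tumors. Single ip dose on day 1 or 2, as a solution or suspension in water (CMC or gum acacia) or saline (HPC or Tween 80). Read-out is […]. Same-dose toxicity controls were run in nontumor-bearing mice.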

[2] = Antitumor activity against mouse early Lewis lung carcinoma allografted in BDF1 mouse assessed as increase in host life span at 40 mg/kg, ip administered as single dose on 1 or 2 days post-tumor implantation; format: functional; settings: route intraperitoneal; procedure, shortened: as §1
Mus musculus [3] = experiment: Antitumor activity against mouse advanced Lewis lung carcinoma allografted in BDF1 mouse assessed as complete regression of established tumor at 60 mg/kg, ip administered as single dose on 7th day post-tumor implantation; format: functional, organism-based; design: dose 60 mg/kg
Procedure, shortened: (§2)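 BDF1 mice (C57Blk/6 × DBA/2) implanted sc by trocar with Lewis lung tumor fragments of about 40 mg, taken only from bacteriologically sterile donor tumors. Mice bearing tumors of about 400 mg (day 6-7) were selected. Each received a single ip dose on day 7, at or below the LD10 in normal mice. Groups were of 10 mice. Tumor weight was taken from calipers as w = ab²/2, measured at least twice weekly. Matched non-tumor mice served as toxicity controls.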

Mus musculus [4] = experiment: Antitumor activity against mouse advanced Lewis lung carcinoma allografted in BDF1 mouse assessed as complete regression of established tumor at 40 mg/kg, ip administered as single dose on 7th day post-tumor implantation; format: functional, organism-based; design: dose 40 mg/kg; procedure, shortened: as §2
Mus musculus [5] = experiment: Antitumor activity against mouse advanced Lewis lung carcinoma allografted in BDF1 mouse assessed as disease cure at 40 mg/kg, ip administered as single dose on 7th day post-tumor implantation measured for 80 days post-drug treatment; format: functional, organism-based; design: dose 40 mg/kg
Procedure, shortened: (§3)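 BDF1 mice (C57Blk/6 × DBA/2) implanted sc by trocar with about 40 mg Lewis lung tumor fragments from bacteriologically sterile donors. Advanced-disease groups held tumors of about 400 mg by day 6-7, sized by caliper (w = ab²/2). Single ip injection on day 7, in water or saline vehicle, at or below the LD10 in normal mice. Tumors measured at least twice weekly.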

Mus musculus [6] = experiment: Antitumor activity against mouse advanced Lewis lung carcinoma allografted in BDF1 mouse assessed as disease cure at 60 mg/kg, ip administered as single dose on 7th day post-tumor implantation measured for 80 days post-drug treatment; format: functional, organism-based; design: dose 60 mg/kg; procedure, shortened: as §2
[7] = Antitumor activity against mouse advanced Lewis lung carcinoma allografted in BDF1 mouse assessed as increase in host life span at 60 mg/kg, ip administered as single dose on 7th day post-tumor implantation; format: functional; settings: route intraperitoneal; procedure, shortened: as §3
[8] = Antitumor activity against mouse early Lewis lung carcinoma allografted in BDF1 mouse assessed as time delay in tumor growth at 60 mg/kg, ip administered as single dose on 1 or 2 days post-tumor implantation; format: functional; settings: route intraperitoneal
Procedure, shortened: (§4)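 BDF1 mice (C57Blk/6 × DBA/2) implanted sc by trocar with ~40 mg Lewis lung tumor fragments from bacteriologically sterile donors. A single ip dose was given on day 1 or 2, as a solution or suspension in water or saline with suspending agent, at ≤0.5 ml. Tumors were measured by caliper at least twice weekly, with weight = ab²/2. Delay was taken as the days for the tumor to reach 1 g.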

[9] = Antitumor activity against mouse early Lewis lung carcinoma allografted in BDF1 mouse assessed as time delay in tumor growth at 40 mg/kg, ip administered as single dose on 1 or 2 days post-tumor implantation; format: functional; settings: route intraperitoneal; procedure, shortened: as §4
[10] = Antitumor activity against mouse advanced Lewis lung carcinoma allografted in BDF1 mouse assessed as increase in host life span at 40 mg/kg, ip administered as single dose on 7th day post-tumor implantation; format: functional; settings: route intraperitoneal; procedure, shortened: as §3
[11] = Antitumor activity against mouse early Lewis lung carcinoma allografted in ip dosed BDF1 mouse assessed as disease cure administered as single dose on 1 or 2 days post-tumor implantation measured for 80 days post-drug treatment; format: functional
Procedure, shortened: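 BDF1 mice implanted sc by trocar with ~40 mg Lewis lung fragments from sterile donor tumors. A single ip dose was given on day 1 or 2 after implant, in water or saline vehicle. Cures were scored in animals observed for at least 80 days after treatment. Drug-toxicity controls were matched non-tumor-bearing mice monitored for body weight and deaths.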

[12] = Ratio of ED50 for antitumor activity against mouse L1210 cells allografted in ip dosed mouse to LD10 for mouse
Mus musculus [13] = experiment: Antitumor activity against mouse advanced Lewis lung carcinoma allografted in ip dosed BDF1 mouse assessed as complete regression of established tumor administered as single dose on day 6 or 7 post-tumor implantation; format: functional, organism-based; procedure, shortened: as §2
Mus musculus [14] = experiment: Antitumor activity against mouse advanced Lewis lung carcinoma allografted in ip dosed BDF1 mouse assessed as disease cure administered as single dose on day 6 or 7 post-tumor implantation; format: functional, organism-based; procedure, shortened: as §2
[15] = Antitumor activity against mouse advanced Lewis lung carcinoma allografted in ip dosed BDF1 mouse assessed as increase in host lifespan administered as single dose on day 6 or 7 post-tumor implantation; format: functional
Procedure, shortened: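 Advanced Lewis lung model: about 40 mg fragments implanted sc by trocar into BDF1 mice, and mice with tumors of about 400 mg (day 6-7) selected. Tumor weight from calipers, w = ab²/2. Agent given as one ip dose in distilled water or physiological saline. Nontumor-bearing mice received matching doses as toxicity controls.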

Mus musculus [16] = experiment: Antitumor activity against mouse advanced Lewis lung carcinoma allografted in BDF1 mouse assessed as complete regression of established tumor at 18 mg/kg, ip administered as single dose on 7th day post-tumor implantation; format: functional, organism-based; design: dose 18 mg/kg; procedure, shortened: as §2
Mus musculus [17] = experiment: Antitumor activity against mouse advanced Lewis lung carcinoma allografted in BDF1 mouse assessed as complete regression of established tumor at 12 mg/kg, ip administered as single dose on 7th day post-tumor implantation; format: functional, organism-based; design: dose 12 mg/kg; procedure, shortened: as §2
Mus musculus [18] = experiment: Antitumor activity against mouse advanced Lewis lung carcinoma allografted in BDF1 mouse assessed as disease cure at 18 mg/kg, ip administered as single dose on 7th day post-tumor implantation measured for 80 days post-drug treatment; format: functional, organism-based; design: dose 18 mg/kg; procedure, shortened: as §2
Mus musculus [19] = experiment: Antitumor activity against mouse advanced Lewis lung carcinoma allografted in BDF1 mouse assessed as disease cure at 12 mg/kg, ip administered as single dose on 7th day post-tumor implantation measured for 80 days post-drug treatment; format: functional, organism-based; design: dose 12 mg/kg; procedure, shortened: as §2
[20] = Antitumor activity against mouse advanced Lewis lung carcinoma allografted in BDF1 mouse assessed as increase in host life span at 18 mg/kg, ip administered as single dose on 7th day post-tumor implantation; format: functional; settings: route intraperitoneal; procedure, shortened: as §3
[21] = Antitumor activity against mouse advanced Lewis lung carcinoma allografted in BDF1 mouse assessed as increase in host life span at 12 mg/kg, ip administered as single dose on 7th day post-tumor implantation; format: functional; settings: route intraperitoneal; procedure, shortened: as §3
L1210 = experiment: Antitumor activity against mouse L1210 cells allografted in ip dosed mouse assessed as disease cure administered as single dose; format: functional, organism-based
[22] = Antitumor activity against mouse early Lewis lung carcinoma allografted in BDF1 mouse assessed as increase in host life span at 57 mg/kg, ip administered as single dose on 1 or 2 days post-tumor implantation; format: functional; settings: route intraperitoneal; procedure, shortened: as §1
[23] = Antitumor activity against mouse early Lewis lung carcinoma allografted in BDF1 mouse assessed as increase in host life span at 38 mg/kg, ip administered as single dose on 1 or 2 days post-tumor implantation; format: functional; settings: route intraperitoneal; procedure, shortened: as §1
[24] = Antitumor activity against mouse early Lewis lung carcinoma allografted in BDF1 mouse assessed as time delay in tumor growth at 57 mg/kg, ip administered as single dose on 1 or 2 days post-tumor implantation; format: functional; settings: route intraperitoneal; procedure, shortened: as §4
[25] = Antitumor activity against mouse early Lewis lung carcinoma allografted in BDF1 mouse assessed as time delay in tumor growth at 38 mg/kg, ip administered as single dose on 1 or 2 days post-tumor implantation; format: functional; settings: route intraperitoneal; procedure, shortened: as §4
Mus musculus [26] = experiment: Antitumor activity against mouse advanced Lewis lung carcinoma allografted in BDF1 mouse assessed as disease cure at 55 mg/kg, ip administered as single dose on 7th day post-tumor implantation measured for 80 days post-drug treatment; format: functional, organism-based; design: dose 55 mg/kg; procedure, shortened: as §2
Mus musculus [27] = experiment: Antitumor activity against mouse advanced Lewis lung carcinoma allografted in BDF1 mouse assessed as complete regression of established tumor at 55 mg/kg, ip administered as single dose on 7th day post-tumor implantation; format: functional, organism-based; design: dose 55 mg/kg; procedure, shortened: as §2
[28] = Antitumor activity against mouse advanced Lewis lung carcinoma allografted in BDF1 mouse assessed as increase in host life span at 55 mg/kg, ip administered as single dose on 7th day post-tumor implantation; format: functional; settings: route intraperitoneal; procedure, shortened: as §3

Compound: O=NN(CCCl)C(=O)N[C@H]1CC[C@H](CCl)CC1
- ILS at 60 mg/kg [1]: 87%
- ILS at 40 mg/kg [2]: 74%
- inhibition (Mus musculus [3]): inactive
- inhibition (Mus musculus [4]): inactive
- Activity (Mus musculus [5]): inactive
- Activity (Mus musculus [6]): inactive
- ILS at 60 mg/kg [7]: 109%
- Time [8]: 4.3 days
- Time [9]: 5.2 days
- ILS at 40 mg/kg [10]: 51%
- Activity [11]: 10%
- Ratio [12]: 0.6
- inhibition (Mus musculus [13]): inactive
- Activity (Mus musculus [14]): inactive
- ILS [15]: >25%

Compound: CC(=O)OC[C@H]1CC[C@H](NC(=O)N(CCCl)N=O)CC1
- inhibition (Mus musculus [16]): inactive
- inhibition (Mus musculus [17]): inactive
- Activity (Mus musculus [18]): inactive
- Activity (Mus musculus [19]): inactive
- ILS at 18 mg/kg [20]: 65%
- ILS at 12 mg/kg [21]: 26%
- Activity [11]: 10%
- Activity (L1210): inactive
- inhibition (Mus musculus [13]): inactive
- Activity (Mus musculus [14]): inactive
- ILS [15]: >25%

Compound: O=NN(CCCl)C(=O)N[C@H]1CCCC[C@@H]1Cl (relative stereo)
- ILS at 57 mg/kg [22]: 38%
- ILS at 38 mg/kg [23]: 43%
- Time [24]: 2.5 days
- Time [25]: 3.3 days
- Activity (Mus musculus [26]): inactive
- inhibition (Mus musculus [27]): inactive
- ILS at 55 mg/kg [28]: 18%
- Activity [11]: 10%
- Ratio [12]: 0.6
- inhibition (Mus musculus [13]): inactive
- Activity (Mus musculus [14]): inactive
- ILS [15]: >25%
